In the library only some 3% were active in any assay of this set; here they are far more common.
Casp6 inh = human caspase-6 inhibitors, primary screen, biochemical, VEID-R110 fluorescence, single point, set 2; P55212; purified caspase-6, Z-VEID-R110 cleavage fluorescence; inhibition, % at 12.5 µM; 0.53% of 350,000 active;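 active = mean inhibition across replicates at least about 35%, with every replicate also reaching that limit, limit read from the data; inconclusive = only one of the two criteria met; inactive = neither criterion met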;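 note: 0% = median of neutral control wells and 100% = no fluorescence left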
esBAF inh = Bmi1 luciferase reporter increase in mESCs, primary screen, esBAF inhibitor project, mouse ES cells, Bmi1 luciferase knock-in, single point; 24 h; 100% = twice the neutral-well signal; reporter increase, % at 12.5 µM; 2% of 350,000 active; AID 602393, 2012; in the data active = activation above about 40%; inconclusive = no clear call, values can overlap the other calls;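 note: 0% = median of the plate's neutral control wells and 100% = double that signal; a rise in the Bmi1 reporter signal indicates esBAF inhibition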
Wnt bcat act = Wnt/beta-catenin pathway activators, primary screen, cell-based, plate reader, single point | Wnt/beta-catenin reporter cell assay, activator | activation, % at 9.35 µM | 1.2% of 300,000 active | AID 743398, 2014; in the data active = activation above about 30%, passing the limit was not always enough; inconclusive = no clear call, values can overlap the other calls;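 note: 0% = neutral control wells and 100% = positive control wells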
MITF TRPM1 HTS = activators of MITF-driven TRPM1 promoter reporter, primary screen, cell-based, SK-MEL-5, luciferase, single point; SK-MEL-5 TRPM1-promoter luciferase, 24 h; % of positive control, neutral wells = 0; activation, % at 12.5 µM; 0.75% of 300,000 active; AID 588334, 2011;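 active = mean activation of at least 80% with every replicate also reaching 80%; inconclusive = mean reaches 80% but some replicate falls short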;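 note: 0% = neutral control wells and 100% = parthenolide positive control wells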
Xi reactivation = activators of inactive X chromosome reactivation, primary screen, imaging, XiGFP fibroblasts, GFP high-content imaging, set 2; XiGFP mouse fibroblasts, % GFP-positive cells imaging, 3 d; cells co-treated with 5-aza-dC sensitizer; scaled so ellipticine positive control = 100%; activation, % at 7.58 µM; 0.055% of 360,000 active; AID 743238, 2013;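 active = mean normalized replicate activation at least 10% and every replicate at or above 10%; inconclusive = only one of the two criteria met; inactive = mean below 10% and not all replicates reach 10%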;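 note: 0% = median of on-plate neutral control wells and 100% = ellipticine 6 µM median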
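Assay system – SV40-immortalized XiGFP fibroblast cells, line 68-5-11 · Buffer or medium – DMEM supplemented with 5-aza-dC as sensitizing agent · Dosing – one concentration, pinned · Benchmarks – positive control ellipticine, 6 µM final · Times – 3 days compound exposure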
NSD2 inh = NSD2 histone methyltransferase inhibitors, primary screen, biochemical, AlphaScreen, single concentration, set 2 | Histone-lysine N-methyltransferase NSD2 (Homo sapiens), O96028 | NSD2 peptide methylation, 120 min | inhibition, % at 12.5 µM | 0.54% of 310,000 active; in the data active = inhibition above about 50%
An asterisk follows results filed as active; ? = inconclusive; nt = no result shown.

SMILES | Casp6 inh | esBAF inh | Wnt bcat act | MITF TRPM1 HTS | Xi reactivation | NSD2 inh
O=C(N/N=C/c1cccnc1)c1cc(O)c(O)c(O)c1 | 41* | nt | -3 | -9 | 0 | 4
COc1ccccc1OCCC(=O)Nc1ccc2c(c1)OCO2 | 4 | 18 | -2 | 12 | 0 | -2
CC(=O)c1cccc(NC(=O)c2ccc3c(c2)CCCC3)c1 | -5 | 15 | 24 | 113* | 0 | 1
Nc1c(C(=O)NCc2ccco2)nnn1-c1ccccc1 | nt | 50* | 15 | 37 | nt | -2
CCCNC(=O)C(=O)NCc1ccccn1 | 0 | nt | -5 | -3 | 0 | 1
COc1ccccc1CNc1nc(Nc2ccccc2-n2cccn2)c2sccc2n1 | 43* | -11 | -1 | nt | 0 | 0
O=C(Nc1ccccc1F)N[C@@H]1CC[C@H](CCNC(=O)C2CCC2)O[C@@H]1CO | -2 | 0 | nt | nt | 0 | nt
CCN1CCN(Cc2ccc(NC(=O)Nc3ccccc3Cl)cc2)CC1 | -6 | -9 | 15 | 55 | 0 | nt
Fc1ccc(-c2cnc(-c3cccs3)o2)cc1 | nt | -12 | 34* | 54 | nt | -3
Cn1nnc2cc(C(=O)Nc3ccc4ccccc4c3)ccc21 | -4 | nt | 56* | ? | 0 | -1
C[C@@H]1CN([C@H](C)CO)C(=O)c2cc(NS(=O)(=O)c3cn(C)cn3)ccc2O[C@H]1CN(C)S(C)(=O)=O | -1 | 8 | nt | nt | 0 | nt
O=C(CN1CCOCC1)N[C@@H]1CC[C@@H](CCn2cc(C3CCCC3)nn2)O[C@H]1CO | nt | nt | nt | nt | 0 | nt
COc1ccc2nc(N3CCCCC3)c(C#N)cc2c1 | nt | ? | 44* | nt | nt | 2
O=C(/C=C/c1ccccc1Cl)NCCc1ccccc1 | -3 | 55* | -2 | 87* | nt | 1
COc1ccc(S(=O)(=O)NC[C@@H]2CC[C@H]3[C@H](CN3Cc3cc(F)ccc3F)O2)cc1 | -1 | nt | nt | nt | nt | nt
Cc1ccc(OCc2ccc([N+](=O)[O-])cc2)c([N+](=O)[O-])n1 | 1 | nt | 33* | 139* | 0 | -4
CC(NC(=O)/C(C#N)=C/c1ccco1)c1ccccc1 (centres undefined) | 7 | 1 | 4 | 3 | 0 | -13
COc1cccc2cc(C(=O)NCc3ccccc3Br)c(=O)oc12 | -2 | 41* | 9 | 7 | 0 | -3
COc1cnc(-c2ccccn2)nc1Oc1ccccc1 | 8 | -13 | 0 | -11 | 0 | 1
CCOC(=O)c1cnc2ccc(C)cc2c1Sc1ccccc1 | nt | 54* | -3 | 35 | nt | nt
Cc1ccccc1NC(=O)C1CCCN1S(=O)(=O)c1cccc2cccnc12 (centres undefined) | nt | 0 | nt | -14 | nt | nt
Cc1csc(NC(=O)c2cc3c(s2)-c2ccccc2OC3)n1 | 3 | 86* | ? | 7 | 0 | nt
COc1cccc(C(=O)Nc2cc3c(cc2Cl)OCCCO3)c1 | nt | nt | 38* | 75 | 0 | 28
C[C@H]1CN([C@@H](C)CO)C(=O)Cc2cc(NS(=O)(=O)c3cn(C)cn3)ccc2O[C@H]1CN(C)Cc1ccc(C(=O)Nc2ccccc2N)cc1 | 7 | nt | nt | nt | -1 | nt
O=C(c1c(O)cc(O)cc1O)C1c2c(cc(O)c3c2O[C@H](c2ccc(O)cc2)[C@@H](O)C3)OC1c1ccc(O)cc1 (some centres undefined) | 37* | 16 | 2 | 16 | 0 | nt
SMILES | Casp6 inh | esBAF inh | Wnt bcat act | MITF TRPM1 HTS | Xi reactivation | NSD2 inh
CCCN1CNC(=S)N(c2ccccc2C)C1 | 56* | nt | 0 | -7 | 0 | 1
CSc1ccccc1NC(=O)COC(=O)/C=C/c1ccco1 | 41* | 3 | nt | 4 | nt | -1
CO[C@H]1CN(C)C(=O)c2cc(NC(C)=O)ccc2OC[C@@H](C)N(Cc2ccccc2C(=O)O)C[C@@H]1C | -2 | 0 | nt | nt | 0 | nt
C[C@@H]1CN([C@H](C)CO)C(=O)c2cc(-c3ccncc3)cnc2O[C@@H]1CN(C)C(=O)c1cccc(F)c1 | 2 | 2 | nt | nt | 0 | nt
Fc1ccc(CN2[C@@H]3CN(CC(F)(F)F)C[C@H]2C3c2ccc(Br)cc2)cc1 (some centres undefined) | nt | nt | nt | nt | 0 | nt
COc1ccc(S(=O)(=O)N(C)C[C@H]2Oc3c(NC(=O)c4ccc(-c5nccs5)cc4)cccc3C(=O)N([C@@H](C)CO)C[C@@H]2C)cc1 | 1 | 2 | nt | nt | -1 | nt
CCNC(=O)C[C@H]1CC[C@@H]2[C@@H](COc3ccc(NC(=O)Cc4cccs4)cc3C(=O)N2C)O1 | -4 | -1 | nt | nt | 0 | nt
COc1ccc(CN2C[C@H](C)[C@@H](OC)CN(C)C(=O)c3cc(NC(=O)c4nc5ccccc5s4)ccc3OC[C@H]2C)cc1 | -3 | -1 | nt | nt | -1 | nt
COc1ccccc1CNC(=O)C1CCN(S(=O)(=O)c2ccc3nc4c(c(C(=O)O)c3c2)CCCC4)CC1 | 50* | 3 | 0 | -11 | 0 | -2
C[C@@H]1CN([C@H](C)CO)S(=O)(=O)c2ccc(-c3cccnc3)cc2O[C@H]1CN(C)C(=O)C1CCCCC1 | 2 | 2 | nt | nt | -1 | nt
N#C/C(=C\c1ccc(N2CCOCC2)cc1)c1ccccc1 | nt | 27 | 33* | 143* | 0 | 3
Brc1ccccc1-c1nnc(COc2cccc3cccnc23)o1 | nt | nt | nt | 7 | nt | -1
C[C@@H]1CN([C@H](C)CO)C(=O)c2cc(-c3cccnc3)cnc2O[C@H]1CN(C)C(=O)c1ccccc1F | -4 | 0 | nt | nt | -1 | nt
COc1cccc(NC(=O)c2c(C)nn(-c3ccccc3)c2Cl)c1 | 3 | 50* | 15 | nt | 0 | -7
Cc1nc([N+](=O)[O-])cn1CC(O)c1ccc(Cl)cc1 (centres undefined) | 0 | nt | 37* | nt | 0 | 3
c1ccc(-c2cnc(C3CCCCC3)o2)cc1 | 6 | 53* | 0 | 48 | 0 | 0
CCc1sc(C(=O)Nc2ccc(NC(C)=O)cc2)cc1C | 1 | nt | 3 | 10 | 0 | 1
CCCCNCc1nc2ccccc2c(=O)[nH]1 | -1 | nt | -1 | -7 | 0 | 0
O=C(NCC1COc2ccccc2O1)c1cccs1 (centres undefined) | -2 | 27 | 5 | 28 | nt | -3
C[C@H](CO)N1C[C@H](C)[C@H](CN(C)S(C)(=O)=O)Oc2ccc(NS(=O)(=O)c3ccc(Cl)cc3)cc2CC1=O | 2 | 4 | nt | nt | 0 | nt
C[C@@H]1CCCCO[C@@H](CN(C)C(=O)CCC(F)(F)F)[C@H](C)CN([C@@H](C)CO)C(=O)c2cc(NS(=O)(=O)c3ccccc3)ccc2O1 | 1 | 6 | nt | nt | 0 | nt

Source: PubChem (Broad Institute)
